In ChEMBL document CHEMBL1135860 (Bioorg Med Chem Lett, 2002) one finds inhibition, Ki and IC50 data, which are given here for 47 molecules.

Test [1] has as its target T1, 5-hydroxytryptamine receptor 7 (Homo sapiens, UniProt P34969). Description: Inhibition (at 1 uM) of radioligand [3H]LSD binding to human 5-hydroxytryptamine 7 receptor on HEK293 cells. Type of test: cell-based. The essentials: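 Human 5-HT7 binding was run with membranes from HEK293 cells expressing the receptor, incubated with 3H-LSD. Clozapine was the standard. Displacement of radioligand was recorded as percent inhibition at 1 µM.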

Test [2] deals with T1, 5-hydroxytryptamine receptor 7. Put plainly: Binding affinity towards human 5-hydroxytryptamine 7 receptor on HEK293 cells using radioligand [3H]LSD. The class given is cell-based. The essentials: (§1)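 Competition binding at human 5-HT7 receptor: membranes prepared from HEK293 cells expressing the receptor were incubated with 3H-LSD and a range of test concentrations. Clozapine was the reference standard. Ki values in nM were determined.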

Test [3] deals with D(1B) dopamine receptor (Homo sapiens) (UniProt P21918). Put plainly: Percent inhibition (at 1 uM) against dopamine D5 receptor.
Test [4] concerns the target 5-hydroxytryptamine receptor 1B (Homo sapiens) (UniProt P28222). Put plainly: Percent inhibition (at 1 uM) against 5-hydroxytryptamine 1B receptor.
Test [5] addresses 5-hydroxytryptamine receptor 6 (Homo sapiens, UniProt P50406). Description: Compound was tested for its binding affinity towards 5-hydroxytryptamine 6 receptor.
Test [6] deals with D(1A) dopamine receptor (Homo sapiens) (UniProt P21728). Description: Percent inhibition (at 1 uM) against Dopamine receptor D1.
Test [7] concerns the target T2, 5-hydroxytryptamine receptor 1F (Homo sapiens) (UniProt P30939).
T2 sequence (whole entry): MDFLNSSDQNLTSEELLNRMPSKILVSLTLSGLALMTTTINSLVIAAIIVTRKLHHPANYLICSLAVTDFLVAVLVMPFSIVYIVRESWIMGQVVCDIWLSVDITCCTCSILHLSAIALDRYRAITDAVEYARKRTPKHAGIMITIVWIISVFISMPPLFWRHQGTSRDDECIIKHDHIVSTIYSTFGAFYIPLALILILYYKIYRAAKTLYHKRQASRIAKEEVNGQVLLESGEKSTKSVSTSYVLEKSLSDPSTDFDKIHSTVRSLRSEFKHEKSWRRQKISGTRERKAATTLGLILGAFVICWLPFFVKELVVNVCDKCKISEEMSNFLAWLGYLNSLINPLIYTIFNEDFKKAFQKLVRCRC
Description: Percent inhibition (at 1 uM) against 5-hydroxytryptamine 1F receptor.

The target of test [8] is 5-hydroxytryptamine receptor 1D (Homo sapiens) (UniProt P28221). Put plainly: Percent inhibition (at 1 uM) against 5-hydroxytryptamine 1D receptor.
Test [9] deals with Muscarinic acetylcholine receptors; M1 & M2 (Homo sapiens) (UniProt P11229+P08172). Description: Percent inhibition (at 1 uM) against Muscarinic acetylcholine receptor M1- Muscarinic acetylcholine receptor M2. Type of test: protein assay.
Test [10] addresses 5-hydroxytryptamine receptor 2A (Homo sapiens) (UniProt P28223). Put plainly: Percent inhibition (at 1 uM) against 5-hydroxytryptamine 2A receptor.
Test [11] addresses T3, 5-hydroxytryptamine receptor 2C (Homo sapiens) (UniProt P28335).
T3 sequence (whole entry): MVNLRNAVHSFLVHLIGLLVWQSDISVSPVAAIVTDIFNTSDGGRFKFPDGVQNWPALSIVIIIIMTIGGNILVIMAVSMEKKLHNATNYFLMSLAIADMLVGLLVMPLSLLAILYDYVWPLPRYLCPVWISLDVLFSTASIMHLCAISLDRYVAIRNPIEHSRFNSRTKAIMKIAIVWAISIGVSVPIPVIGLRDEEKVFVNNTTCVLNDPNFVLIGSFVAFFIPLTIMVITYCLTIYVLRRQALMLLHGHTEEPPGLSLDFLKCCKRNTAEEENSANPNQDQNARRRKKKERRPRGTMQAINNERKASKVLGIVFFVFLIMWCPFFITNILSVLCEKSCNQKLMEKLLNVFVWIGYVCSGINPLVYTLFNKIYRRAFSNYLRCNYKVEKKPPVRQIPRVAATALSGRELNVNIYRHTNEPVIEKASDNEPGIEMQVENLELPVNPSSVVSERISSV
Put plainly: Percent inhibition (at 1 uM) against 5-hydroxytryptamine 2C receptor.

In test [12] the target is D(3) dopamine receptor (Homo sapiens) (UniProt P35462). Put plainly: Percent inhibition (at 1 uM) against Dopamine receptor D3.
For test [13], the target named is T4, D(4) dopamine receptor (Homo sapiens) (UniProt P21917).
T4 sequence (whole entry): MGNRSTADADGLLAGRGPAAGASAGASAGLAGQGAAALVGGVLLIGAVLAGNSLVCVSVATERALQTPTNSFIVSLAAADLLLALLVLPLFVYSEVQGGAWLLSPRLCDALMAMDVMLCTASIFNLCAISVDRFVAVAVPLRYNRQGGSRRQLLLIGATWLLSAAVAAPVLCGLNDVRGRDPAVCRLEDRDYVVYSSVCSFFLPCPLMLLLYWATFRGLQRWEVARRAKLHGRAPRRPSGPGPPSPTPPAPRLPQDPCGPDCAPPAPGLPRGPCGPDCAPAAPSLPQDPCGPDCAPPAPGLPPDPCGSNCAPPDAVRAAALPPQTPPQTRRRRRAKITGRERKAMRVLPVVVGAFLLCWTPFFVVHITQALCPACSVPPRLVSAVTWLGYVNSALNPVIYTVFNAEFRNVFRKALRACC
Put plainly: Percent inhibition (at 1 uM) against Dopamine receptor D4.

In test [14] the target is T5, 5-hydroxytryptamine receptor 1A (Homo sapiens) (UniProt P08908).
T5 sequence (whole entry): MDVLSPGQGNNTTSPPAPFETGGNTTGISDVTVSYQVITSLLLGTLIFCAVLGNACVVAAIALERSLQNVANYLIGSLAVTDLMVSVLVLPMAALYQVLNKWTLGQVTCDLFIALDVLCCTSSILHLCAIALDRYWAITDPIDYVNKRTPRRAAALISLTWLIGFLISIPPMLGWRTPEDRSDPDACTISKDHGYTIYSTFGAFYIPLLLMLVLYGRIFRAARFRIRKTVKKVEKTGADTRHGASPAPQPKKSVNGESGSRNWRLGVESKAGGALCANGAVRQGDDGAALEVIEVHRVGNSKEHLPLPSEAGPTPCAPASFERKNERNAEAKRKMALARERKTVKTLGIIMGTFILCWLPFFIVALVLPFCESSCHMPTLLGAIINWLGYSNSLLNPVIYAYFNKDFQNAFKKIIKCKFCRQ
Put plainly: Percent inhibition (at 1 uM) against 5-hydroxytryptamine 1A receptor.

Test [15] has as its target D(2) dopamine receptor (Homo sapiens) (UniProt P14416). Description: Percent inhibition (at 1 uM) against Dopamine receptor D2.
Test [16] concerns the target T1, 5-hydroxytryptamine receptor 7. Put plainly: Compound was tested for its binding affinity towards human 5-hydroxytryptamine 7 receptor from HEK293 cells using radioligand [3H]LSD. Type of test: cell-based. The essentials: as §1

Each structure is given as a SMILES string.

T1 sequence (P34969 whole entry): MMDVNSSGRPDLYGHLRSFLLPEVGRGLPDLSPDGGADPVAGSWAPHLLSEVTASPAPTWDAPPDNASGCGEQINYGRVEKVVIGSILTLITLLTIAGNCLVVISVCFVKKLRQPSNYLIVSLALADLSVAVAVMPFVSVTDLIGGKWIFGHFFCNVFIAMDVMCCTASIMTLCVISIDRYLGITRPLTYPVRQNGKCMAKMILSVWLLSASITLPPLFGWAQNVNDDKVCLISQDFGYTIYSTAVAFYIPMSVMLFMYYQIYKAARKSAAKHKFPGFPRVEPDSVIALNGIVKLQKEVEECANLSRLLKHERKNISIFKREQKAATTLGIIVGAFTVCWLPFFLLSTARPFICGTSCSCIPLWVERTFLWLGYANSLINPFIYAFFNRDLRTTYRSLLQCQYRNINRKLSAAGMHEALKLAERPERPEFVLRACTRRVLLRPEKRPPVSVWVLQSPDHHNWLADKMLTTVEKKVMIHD
Chain of 5-hydroxytryptamine receptor 6 (P50406 whole entry): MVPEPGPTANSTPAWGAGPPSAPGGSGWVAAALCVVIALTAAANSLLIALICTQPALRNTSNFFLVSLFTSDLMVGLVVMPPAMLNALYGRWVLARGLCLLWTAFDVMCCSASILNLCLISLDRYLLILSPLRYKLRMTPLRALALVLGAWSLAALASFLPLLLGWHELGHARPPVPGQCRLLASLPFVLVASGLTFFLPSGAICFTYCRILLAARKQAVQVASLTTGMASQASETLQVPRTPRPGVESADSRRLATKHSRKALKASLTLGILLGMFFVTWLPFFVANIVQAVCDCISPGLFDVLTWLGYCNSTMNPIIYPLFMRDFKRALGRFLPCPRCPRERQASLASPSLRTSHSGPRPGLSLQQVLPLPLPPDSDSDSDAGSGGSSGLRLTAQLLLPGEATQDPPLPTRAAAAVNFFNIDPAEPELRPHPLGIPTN
Chain of D(1A) dopamine receptor (Homo sapiens) (P21728 whole entry): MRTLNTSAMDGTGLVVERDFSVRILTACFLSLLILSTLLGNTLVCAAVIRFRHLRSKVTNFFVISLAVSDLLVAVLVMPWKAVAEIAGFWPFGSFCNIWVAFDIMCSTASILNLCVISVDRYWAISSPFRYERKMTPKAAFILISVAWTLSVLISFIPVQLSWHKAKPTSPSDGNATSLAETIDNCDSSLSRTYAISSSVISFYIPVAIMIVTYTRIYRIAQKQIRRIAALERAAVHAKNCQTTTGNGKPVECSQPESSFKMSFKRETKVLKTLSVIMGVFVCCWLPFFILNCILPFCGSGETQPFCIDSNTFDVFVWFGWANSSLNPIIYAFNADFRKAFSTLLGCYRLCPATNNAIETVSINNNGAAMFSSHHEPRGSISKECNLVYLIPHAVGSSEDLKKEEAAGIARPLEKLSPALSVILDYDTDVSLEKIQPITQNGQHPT
Chain of 5-hydroxytryptamine receptor 2A (Homo sapiens) (P28223 whole entry): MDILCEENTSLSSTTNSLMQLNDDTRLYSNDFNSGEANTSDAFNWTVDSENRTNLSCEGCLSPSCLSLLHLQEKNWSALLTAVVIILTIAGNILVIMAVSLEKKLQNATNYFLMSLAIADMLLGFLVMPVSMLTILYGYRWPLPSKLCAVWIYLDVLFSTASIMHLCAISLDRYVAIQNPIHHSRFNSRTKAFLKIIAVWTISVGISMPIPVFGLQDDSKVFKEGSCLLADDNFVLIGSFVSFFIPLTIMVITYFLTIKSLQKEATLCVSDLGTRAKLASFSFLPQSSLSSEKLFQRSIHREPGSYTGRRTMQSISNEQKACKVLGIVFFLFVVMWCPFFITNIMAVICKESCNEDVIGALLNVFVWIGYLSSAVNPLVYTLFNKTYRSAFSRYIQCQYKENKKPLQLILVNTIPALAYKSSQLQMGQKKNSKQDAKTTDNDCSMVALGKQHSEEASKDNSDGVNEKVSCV
Chain of D(3) dopamine receptor (Homo sapiens) (P35462 whole entry): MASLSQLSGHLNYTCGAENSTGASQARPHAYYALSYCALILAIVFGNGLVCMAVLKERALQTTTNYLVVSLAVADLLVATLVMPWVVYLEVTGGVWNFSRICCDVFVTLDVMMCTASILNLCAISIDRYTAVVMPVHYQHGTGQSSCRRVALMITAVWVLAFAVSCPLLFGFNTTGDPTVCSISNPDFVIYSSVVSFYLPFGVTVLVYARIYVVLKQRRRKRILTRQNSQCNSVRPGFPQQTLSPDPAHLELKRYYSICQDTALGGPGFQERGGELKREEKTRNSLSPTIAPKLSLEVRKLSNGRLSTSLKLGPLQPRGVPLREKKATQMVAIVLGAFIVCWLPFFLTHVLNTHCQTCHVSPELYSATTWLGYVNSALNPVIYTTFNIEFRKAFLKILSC
Chain of D(1B) dopamine receptor (Homo sapiens) (P21918 whole entry): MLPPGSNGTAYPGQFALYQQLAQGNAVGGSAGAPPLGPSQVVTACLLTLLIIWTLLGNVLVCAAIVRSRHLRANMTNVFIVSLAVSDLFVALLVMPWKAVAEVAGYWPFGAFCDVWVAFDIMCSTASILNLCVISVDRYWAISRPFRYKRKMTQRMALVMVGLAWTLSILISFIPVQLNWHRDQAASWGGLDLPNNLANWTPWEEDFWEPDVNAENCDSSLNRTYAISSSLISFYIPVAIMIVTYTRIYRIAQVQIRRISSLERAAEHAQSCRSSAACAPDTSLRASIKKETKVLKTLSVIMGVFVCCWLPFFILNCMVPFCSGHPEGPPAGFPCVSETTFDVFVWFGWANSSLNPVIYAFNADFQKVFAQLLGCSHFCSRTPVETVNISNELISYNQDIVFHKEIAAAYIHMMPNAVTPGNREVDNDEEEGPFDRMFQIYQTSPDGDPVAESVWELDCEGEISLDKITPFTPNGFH
Chain of 5-hydroxytryptamine receptor 1B (Homo sapiens) (P28222 whole entry): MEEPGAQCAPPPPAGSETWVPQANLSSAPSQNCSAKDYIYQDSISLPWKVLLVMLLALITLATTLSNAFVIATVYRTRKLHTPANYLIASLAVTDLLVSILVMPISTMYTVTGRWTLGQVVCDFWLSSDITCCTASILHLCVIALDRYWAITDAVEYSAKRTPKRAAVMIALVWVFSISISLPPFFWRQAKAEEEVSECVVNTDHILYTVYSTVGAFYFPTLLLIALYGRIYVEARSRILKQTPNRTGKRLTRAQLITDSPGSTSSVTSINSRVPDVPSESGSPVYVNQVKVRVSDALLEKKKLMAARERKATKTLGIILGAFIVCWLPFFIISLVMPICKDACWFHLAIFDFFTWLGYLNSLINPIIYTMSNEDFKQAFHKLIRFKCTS
Chain of D(2) dopamine receptor (Homo sapiens) (P14416 whole entry): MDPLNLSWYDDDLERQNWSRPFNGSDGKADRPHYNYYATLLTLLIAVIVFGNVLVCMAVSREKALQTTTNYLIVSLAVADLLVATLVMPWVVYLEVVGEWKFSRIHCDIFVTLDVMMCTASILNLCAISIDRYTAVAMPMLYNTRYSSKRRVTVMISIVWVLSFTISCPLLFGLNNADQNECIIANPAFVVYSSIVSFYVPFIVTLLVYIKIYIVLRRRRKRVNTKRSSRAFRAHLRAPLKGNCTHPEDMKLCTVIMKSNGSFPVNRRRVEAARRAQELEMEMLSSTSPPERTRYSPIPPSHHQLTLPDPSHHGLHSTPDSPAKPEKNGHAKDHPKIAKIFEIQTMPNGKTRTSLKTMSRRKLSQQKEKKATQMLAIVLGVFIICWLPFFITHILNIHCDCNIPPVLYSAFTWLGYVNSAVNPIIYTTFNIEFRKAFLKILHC
Chain of 5-hydroxytryptamine receptor 1D (Homo sapiens) (P28221 whole entry): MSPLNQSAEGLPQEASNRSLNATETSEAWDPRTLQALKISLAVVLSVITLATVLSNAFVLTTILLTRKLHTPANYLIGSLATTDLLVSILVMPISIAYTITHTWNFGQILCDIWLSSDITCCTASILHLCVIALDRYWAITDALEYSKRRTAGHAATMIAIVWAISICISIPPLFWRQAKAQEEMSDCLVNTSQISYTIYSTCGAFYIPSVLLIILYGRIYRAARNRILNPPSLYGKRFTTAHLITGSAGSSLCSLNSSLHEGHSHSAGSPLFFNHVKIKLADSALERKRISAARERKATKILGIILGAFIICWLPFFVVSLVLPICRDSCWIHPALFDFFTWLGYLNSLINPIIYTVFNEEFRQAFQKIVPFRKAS

In general, inhibition refers to how much of the control response was suppressed. High values mean strong suppression, low ones little suppression. For orientation: Ki means a measure of affinity in units of concentration, obtained from inhibition or displacement. A high value points to a looser hold on the target. In test [1], `CN1CCCN(CCn2ccc3ccc(-c4ccsc4)cc32)CC1` had an inhibition of 68%. For the same molecule, in [2], the inhibition constant Ki was 109 nM. As to `CN1CCCN(CCn2ccc3ccc(OCc4ccccc4)cc32)CC1`, in test [1], the inhibition was found to be 28%. In [2], this molecule came in with a Ki of 182 nM.

`CC1CN(CCn2ccc3ccc(Br)cc32)CCN1` (stereo not given): the inhibition in test [1] turned out to be 52%. Molecule `Brc1cccc2c1ccn2CCN1CCN2CCCCC2C1` (stereo not given) yielded an inhibition in test [1] of 43%.

For `CC(C)c1ccc2ccn(CCN3CCCN(C)CC3)c2c1`, in test [1], the inhibition was 72%. The molecule further displayed a Ki in [2] of 145 nM. Taken in the same sequence, the figures for `Cc1ccc2ccn(CCN3CCCN(C)CC3)c2c1` were 62% and 125 nM. Regarding `CC(C)N1CCCN(CCn2ccc3ccc(Br)cc32)CC1`, the inhibition in test [1] was 92%. In test [2], this molecule came in with a Ki of 14 nM. In turn, `Brc1ccc2ccn(CCN3CCC4CCCCN4CC3)c2c1` (stereo not given) registered an inhibition in test [1] of 71%. On the same count and under the same terms, for `CN1CCCN(CCn2ccc3c(Br)cccc32)CC1` the value was 33%. Regarding `CC1CN(CCn2ccc3ccc(Br)cc32)CC(C)N1` (stereo not given), the inhibition in test [1] amounted to 26%.

Take `CCc1ccc2ccn(CCN3CCCN(C)CC3)c2c1`: the inhibition in [1] came to 66%. This molecule also registered a Ki in test [2] of 166 nM.

`CN1CCCN(CCn2ccc3ccc(C(N)=O)cc32)CC1`: the inhibition in [1] came to 33%.

With `Brc1ccc2ccn(CCN3CCCN(C4CC4)CC3)c2c1`, in [1], the inhibition was 96%. The same molecule returned an inhibition constant Ki in test [2] of 16 nM. For `CN1CCCN(CCn2ccc3cccc(Br)c32)CC1`, the inhibition in test [1] came out at 18%. In test [1], `C=Cc1ccc2ccn(CCN3CCCN(C)CC3)c2c1` returned an inhibition of 79%. The molecule further registered a Ki in [2] of 109 nM. Turning to `Brc1ccc2ccn(CCN3CCCN(c4ccccc4)CC3)c2c1`, the inhibition in [1] turned out to be 18%. Turning to `CN1CCCN(CCn2ccc3ccc(C(F)(F)F)cc32)CC1`, the inhibition in [1] was 89%. Further, the Ki in test [2] worked out at 23 nM. As to `CC(C)CN1CCCN(CCn2ccc3ccc(Br)cc32)CC1`, in [1], the inhibition was determined as 95%. In [2], this molecule showed a Ki of 37 nM. As to `Brc1ccc2ccn(CCN3CCNCC3)c2c1`, in test [1], the inhibition came out at 61%. Regarding `CN1CCCN(CCn2ccc3ccc(N)cc32)CC1`, the inhibition in [1] worked out at 0%. `CN1CCCN(CCn2ccc3cc(Br)ccc32)CC1`: the inhibition in test [1] was 65%. The molecule also showed a Ki in test [2] of 88 nM. In test [1], `Brc1cccc2ccn(CCN3CCN4CCCCC4C3)c12` (stereo not given) showed an inhibition of 13%. Take `CN1CCCN(CCn2ccc3ccc(C(C)(C)O)cc32)CC1`: the inhibition in test [1] stood at 6%.

Turning to `CN1CCCN(CCn2ccc3ccc(O)cc32)CC1`, in test [1], the inhibition was determined as 28%. For `Brc1ccc2ccn(CCN3CCCNCC3)c2c1`, the inhibition in test [1] worked out at 77%. In test [1], `Brc1ccc2c(ccn2CCN2CCN3CCCCC3C2)c1` (stereo not given) yielded an inhibition of 65%. This molecule also came in with a Ki in test [2] of 158 nM. In [1], `Brc1ccc2ccn(CCN3CCCN(CC4CC4)CC3)c2c1` registered an inhibition of 95%. The same molecule showed a Ki in test [2] of 9 nM.

Regarding `CN1CCCN(CCn2ccc3ccc(Cl)cc32)CC1`, the inhibition in [1] was 85%. This molecule had a Ki in test [2] of 34 nM. In test [1], `Brc1ccc2ccn(CCN3CCCN(C4CCCC4)CC3)c2c1` came in with an inhibition of 98%. Moreover, the Ki in test [2] was determined as 10 nM.

As to `Brc1ccc2ccn(CCN3CCN4CCCC4C3)c2c1` (stereo not given), the inhibition in [1] is 72%.

In [1], `CN1CCCN(CCn2ccc3ccc([N+](=O)[O-])cc32)CC1` showed an inhibition of 72%. In test [2], this molecule showed a Ki of 139 nM. In the case of `Brc1ccc2ccn(CCN3CCN4CCCCC4C3)c2c1` (stereo not given), in test [1], the inhibition turned out to be 78%. Also, affinity in test [2] was put at a Ki of 70 nM. Regarding `CC(C)(C)CN1CCCN(CCn2ccc3ccc(Br)cc32)CC1`, the inhibition in test [1] was found to be 70%. In test [2], the Ki was 163 nM.

On to `C#Cc1ccc2ccn(CCN3CCCN(C)CC3)c2c1`, for which the inhibition in test [1] came to 79%. The same molecule registered a Ki in [2] of 140 nM. With `Clc1ccc2ccn(CCN3CCCN4CCCCC4C3)c2c1` (stereo not given), the Ki in test [2] was determined as 10 nM. Regarding `CN1CCCN(CCn2ccc3ccc(Br)cc32)CC1`, the inhibition in test [1] was 93%. Also, affinity in test [2] was put at a Ki of 31 nM. Turning to `Brc1ccc2ccn(CCN3CCCN4CCCCC4C3)c2c1` (stereo not given), the inhibition was 17% in [3]; 99% in [1]; 0% in test [4]; 2% in test [6]; 0% in [7]; 0% in test [8]. Also, the inhibition was 35% in test [9]; 20% in [10]; 26% in test [11]; 27% in [12]; 4% in test [13]; 1% in [14]. The same molecule had an inhibition in [15] of 15%. Besides, the results for the Ki in [2] and in test [5] were 3 nM and 4070 nM, respectively. Regarding `CN1CCCN(CCn2ccc3ccc(-c4cccnc4)cc32)CC1`, the inhibition in test [1] is 35%. `C=C(C)c1ccc2ccn(CCN3CCCN(C)CC3)c2c1`: the inhibition in test [1] was found to be 72%. This molecule gave a Ki in test [2] of 70 nM. As a reminder, the IC50 is the concentration that gives 50% inhibition. Higher therefore signals lower potency. Molecule `C[C@H](Nc1nc(N)nc(NC[C@H]2C[C@@H]2c2ccc(F)cc2)n1)c1ccccc1` gave an IC50 in test [16] of less than 50 nM. Turning to `Cc1cccc(C#N)c1-c1cccc2c1-c1cccc3c1[C@@H](C2)N(C)CC3`, the inhibitory constant (Ki) in test [2] amounted to 1 nM. Regarding `CN1CCCN(CCn2ccc3ccc(F)cc32)CC1`, the inhibition in [1] is 60%. Besides, in [2], the Ki came to 288 nM. In the case of `Cc1cccc(S(=O)(=O)N(C)[C@H](C)CCN2CCC(C)CC2)c1` [SB-258719], in test [2] (hek293), affinity was put at a Ki of 32 nM. `Brc1ccc2ccn(CCN3CCN(C4CCCCC4)CC3)c2c1` gave an inhibition in test [1] of 36%.

Turning to `COc1ccc2ccn(CCN3CCCN(C)CC3)c2c1`, the inhibition in test [1] was 50%. In addition, in [2], affinity was put at a Ki of 1570 nM.

`Brc1ccc2ccn(CCN3CCCN(C4CCCCC4)CC3)c2c1`: the inhibition in test [1] was 96%. Also, in [2], affinity was put at a Ki of 17 nM. In turn, `FC(F)(F)c1ccc2ccn(CCN3CCCN4CCCCC4C3)c2c1` (stereo not given) displayed a Ki in test [2] of 7 nM.
